For four molecules, inhibition, Control and EC50 results are on record in ChEMBL document CHEMBL1137225, “Synthesis of analogues of Congo red and evaluation of their anti-prion activity” (2004).

Holding throughout (assay type): functional
The nature of assay [1]: Compound was tested for the inhibition of PrP-res formation in SMB cells at 2 uM. Conditions: Mus musculus. The procedure, abridged:
(§1)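 Persistently scrapie-infected mouse SMB cells in 199 medium with 10% FCS, 5% newborn calf serum, 37 °C, 5% CO2; plated at 50% confluency, attached 24 h, then given fresh medium with compound diluted from 10 mM DMSO stock for 4 days. Lysates digested with proteinase K (80 μg/mL, 1 h, 37 °C); PrP-res detected by DR1 western blot, ECL, densitometry.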

Assay [2] is described as follows: Compound was tested for the ability to inhibit the polymerization of PrPC by PrP-res at 100 uM; value ranges from 17-50 %. Details: scale not given: the % may be the effect or the level left. The procedure, abridged:
(§2)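 Substrate recombinant mouse PrP refolded without metal ions (50 μg), preincubated with compound (100 μM) in 500 μL H2O pH 6.5 for 30 min; seeded with aged Mn2+-refolded mouse PrP (10 μg). Turbidity read at 325 nm (5-mm cuvette) immediately and after 5 min; absorbance increase expressed as percentage of DMSO control.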

Assay [3] addresses Major prion protein (Mus musculus) (UniProt P04925). As to the kind of experiment: Inhibition of PrP-res formation in SMB (Scrapie mouse brain) cells at 10 uM. The procedure, abridged: as §1
Assay [4] can be described thus: Effective dose required for the inhibition of PrP-res formation in SMB cells; value ranges from 25-50 nM. The following applies: Mus musculus, read-out: ED50 (the source's name). The procedure, abridged: as §1
Assay [5] can be described thus: Compound was tested for the inhibition of PrP-res formation in SMB cells at 50 uM. The following applies: Mus musculus. The procedure, abridged:
as §1

For assay [6], the target named is Major prion protein (Mus musculus) (UniProt P04925). As to the kind of experiment: Inhibition of PrPC polymerization by PrP-res at 100 uM. On the set-up: scale not given: the % may be the effect or the level left. The procedure, abridged: as §2
Sequence of Major prion protein (Mus musculus) (P04925 whole entry): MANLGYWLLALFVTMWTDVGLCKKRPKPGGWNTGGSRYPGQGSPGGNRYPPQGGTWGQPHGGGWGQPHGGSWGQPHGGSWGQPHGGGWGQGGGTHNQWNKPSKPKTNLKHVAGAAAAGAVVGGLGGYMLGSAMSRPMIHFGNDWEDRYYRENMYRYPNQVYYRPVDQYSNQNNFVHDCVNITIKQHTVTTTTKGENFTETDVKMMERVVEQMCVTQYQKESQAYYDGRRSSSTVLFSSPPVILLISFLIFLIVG

As to `Oc1ccc(/C=C/c2ccc(/C=C/c3ccc(O)cc3)cc2)cc1`, in assay [1], the inhibition at 2 µM stood at 5%.

In the case of `COC(=O)c1ccc(NC(=O)c2ccc(-c3ccc(C(=O)Nc4ccc(C(=O)OC)cc4O)cc3)cc2)c(O)c1`, the Control in assay [2] is 50%. Further, the inhibition entry in assay [3] is “Positive”. In addition, the EC50 in assay [4] was 0.05 µM.

`COc1ccc(C(=O)O)cc1NS(=O)(=O)c1ccc(-c2ccc(S(=O)(=O)Nc3cc(C(=O)O)ccc3OC)cc2)cc1` had an inhibition at 50 µM in assay [5] of 33%. Also, in assay [3], the inhibition entry was “Negative”. Further, the Control in assay [6] came out at 62%.

The molecule `COC(=O)c1ccc(/N=C/c2ccc(-c3ccc(/C=N/c4ccc(C(=O)OC)cc4O)cc3)cc2)c(O)c1` yielded an inhibition at 50 µM in assay [5] of 53%. Further, the inhibition result in assay [3] is “Negative”. In assay [6], this molecule displayed a Control of 49%.
